Bioassay records from PubChem BioAssay.
Tn7 DDE FP: disrupts Tn7 cyclic peptide binding to fibrin D-Dimer-E complex. P02675. FP displacement of FITC-Tn7 peptide from fibrin DD(E); 0% = median of compound wells per plate. inhibition, % at 8.3 µM. 0.13% of 370,000 active;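 active = inhibition above the mean of compounds falling within the control limits plus 3 SD of them, cut at about 14% in these data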
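System: human fibrin DD(E); quantity: Fibrin-DD(E) at 2 µM final; also added: fluorescent Tn7 probe at 0.1 µM; compound dosing: single nominal test concentration of 8.3 µM per compound; schedule: 10 min preincubation, 3 h with tracer, room temperature; detection: fluorescence polarization of the labelled Tn7 tracer; repeats: one replicate per compound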
SIAE primary: inhibitors of human sialic acid acetylesterase SIAE. Q9HAT2. SIAE FP-Rh probe binding, fluorescence polarization. inhibition, % at 9.66 µM. 0.69% of 370,000 active. AID 1053197;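 active = inhibition above a cutoff: mean of compounds within the control limits plus 3 SD of those, cut at about 17% in these data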
TCR-CD3 inh: inhibitors of human TCR-CD3 interaction | inhibition, % at 9.4 µM | TAMRA-labeled TCR probe fluorescence, biochemical | 0.37% of 360,000 active;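 also: recombinant mutant TCR 2C K166C tagged with TAMRA read by polarization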
mABHD4 FP: inhibits mouse alpha/beta hydrolase domain 4 | Q8VD66 | purified mABHD4, FP-Rh probe fluorescence polarization | inhibition, % at 8.92 µM | 0.54% of 370,000 active | AID 720543;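 active = inhibition exceeding the mean over every tested compound plus 3 SD, cut at about 30% in these data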
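Test system: mABHD4 protein | Buffer or medium: HEPES pH 7.0 buffer, 150 mM NaCl, 0.01% Pluronic F-127 | Probe or stimulus: FP-Rh fluorescent activity-based probe, added after compound pre-incubation | Timing: Pre-incubation 45 min, probe exposure 60 min, at 25 °C | Technique: Fluorescence polarization, excitation 525 nm, emission 598 nm, BODIPY TMR filters | Repeats: Single well per compound (singlicate)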
HTRA1 inhibitor: HTRA1 (human) protease inhibition | inhibition, % at 5.96 µM | Q92743 | recombinant HTRA1, FP-rhodamine activity-based probe, fluorescence polarization | 0.5% of 340,000 active | AID 504803; in the data active = inhibition above about 36%
Target sequence (Q92743 whole entry, looked up): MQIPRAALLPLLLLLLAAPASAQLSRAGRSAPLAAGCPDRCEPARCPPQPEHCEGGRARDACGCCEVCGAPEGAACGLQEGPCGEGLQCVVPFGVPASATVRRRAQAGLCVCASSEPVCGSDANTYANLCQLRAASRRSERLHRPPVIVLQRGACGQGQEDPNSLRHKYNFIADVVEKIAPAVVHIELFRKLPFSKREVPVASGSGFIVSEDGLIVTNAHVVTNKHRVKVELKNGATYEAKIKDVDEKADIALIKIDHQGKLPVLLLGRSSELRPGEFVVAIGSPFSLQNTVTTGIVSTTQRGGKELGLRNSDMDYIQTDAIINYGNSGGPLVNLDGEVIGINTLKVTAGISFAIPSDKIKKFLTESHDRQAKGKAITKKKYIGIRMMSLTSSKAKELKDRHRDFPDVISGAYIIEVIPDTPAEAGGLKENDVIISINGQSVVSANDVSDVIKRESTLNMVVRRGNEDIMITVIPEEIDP
DDE Tn6 FP inh: inhibitors of Tn6 peptide binding to human fibrin DD(E) | P02675 | AID 720509 | Fibrin DD(E) TRITC-Tn6 fluorescence polarization displacement | inhibition, % at 8.3 µM | 0.21% of 370,000 active;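 active = inhibition above a per-campaign cutoff: mean of compounds within control limits plus 3 SD, cut at about 15% in these data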
BSA probe FL: counter-screen for TCR-CD3 interaction inhibitors: BSA probe | inhibition, % at 9.4 µM | shares compounds with TCR-CD3 inh | AID 652035 | TAMRA-labeled BSA probe fluorescence counterscreen | 10% of 1,200 active; in the data active = inhibition above about 23%
TCR-CD3 conf: TCR-CD3 interaction inhibition, confirmation. shares compounds with TCR-CD3 inh. TAMRA-labeled TCR probe fluorescence binding assay. inhibition, % at 9.4 µM. 48% of 1,200 active
DDE Tn7 confirm: DD(E)-Tn7 binding inhibition, FP confirmation; 5% of 460 active; FP displacement of TRITC-Tn7 peptide from DD(E); 0% set at plate's compound-well median; AID 720628; shares compounds with Tn7 DDE FP; inhibition, % at 8.3 µM;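 active = inhibition above the campaign cutoff, the mean of compounds within control limits plus 3 SD, cut at about 14% in these data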;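 also: displacers lower polarization since freed probe rises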
DDE Tn7 FP ctr: DD(E)-Tn7 binding inhibition, counter-screen; shares compounds with Tn7 DDE FP; fibrin DD(E), TRITC-Tn7 probe displacement, fluorescence polarization; inhibition, % at 8.3 µM; 3% of 460 active; AID 720633;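 active = inhibition above the cutoff, the mean of compounds lying between the control bounds plus 3 SD of those compounds, cut at about 17% in these data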
ABHD4 confirm: confirmation of mouse ABHD4 inhibitors. shares compounds with mABHD4 FP. purified mABHD4, FP-Rh probe fluorescence polarization. inhibition, % at 8.92 µM. 55% of 1,800 active;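 active = mean inhibition across replicates above the hit cutoff set in the primary screen, cut at about 30% in these data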
SIAE inh conf: human SIAE inhibition, confirmation; shares compounds with SIAE primary; SIAE FP-Rh activity-based probe, fluorescence polarization; inhibition, % at 9.66 µM; 13% of 2,300 active;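 active = mean inhibition of the replicates above the hit cutoff set in the primary screen, cut at about 17% in these data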;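 also: inhibitors lower polarization as more probe stays unbound to SIAE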
Of the large screens only hits and unclear results are named; the others gave an inactive call (follow-up assays come after a bar, where shown). This is a sample that favours compounds with a hit; in the whole collection about 1.8% have one here. Rule as the data show it, unless noted: active = inhibition above about 19%; inactive = the rest.

O=C1C=CC(=O)c2c(O)c(N3CCN(CCOCCO)CC3)c(Br)c(O)c21	SIAE primary 24, TCR-CD3 inh 75, mABHD4 FP 46, DDE Tn6 FP inh 31 | BSA probe FL inactive | TCR-CD3 conf 48 | ABHD4 confirm 72 | SIAE inh conf inactive
Cc1ccc(NC(=O)c2cccc3c2-c2ccccc2C3=O)c(C)c1	none (no result: TCR-CD3 inh, HTRA1 inhibitor)
COc1ccc(N2CC(C(=O)N3CCOCC3)CC2=O)cc1 (stereo not drawn)	none
Cc1ccc(C)c(N(CC(=O)NC2CCCC2)C(=O)CCC(=O)Nc2nccs2)c1	none
Cc1ccccc1NC(=S)N/N=C/c1ccc(O)cc1O	TCR-CD3 inh 20, mABHD4 FP 34 | BSA probe FL inactive | TCR-CD3 conf inactive | ABHD4 confirm inactive
CC(C)N1CCCCC(NC(=O)c2cccc(F)c2)C1=O (stereo not drawn)	none (no result: TCR-CD3 inh, HTRA1 inhibitor)
CC(C(=O)N1CCCCC1)n1sc2ccccc2c1=O (stereo not drawn)	TCR-CD3 inh 31 | BSA probe FL inactive | TCR-CD3 conf inactive
CCOc1ccc(NC(=O)NNC(=O)c2ccc3ccccc3c2O)cc1	SIAE primary 21, TCR-CD3 inh 32 | BSA probe FL inactive | TCR-CD3 conf 23 | SIAE inh conf inactive
O=C(NNC(=O)c1ccccc1OCc1ccc(F)cc1)c1ccccc1O	TCR-CD3 inh 25 | BSA probe FL inactive | TCR-CD3 conf 23
CCOC(=O)c1cc(S(=O)(=O)NC2CCCCC2)cn1C	TCR-CD3 inh 30 | BSA probe FL inactive | TCR-CD3 conf inactive
CCCOc1ccc(/C=N/NC(=S)Nc2ccccc2[N+](=O)[O-])c(O)c1	TCR-CD3 inh 27, mABHD4 FP 39 (no result: HTRA1 inhibitor) | BSA probe FL inactive | TCR-CD3 conf inactive | ABHD4 confirm 36
CCOC(=O)C1=Nc2cccc3c(O)ccc1c23	Tn7 DDE FP 46, SIAE primary 30, TCR-CD3 inh 85 (no result: HTRA1 inhibitor) | BSA probe FL 141 | TCR-CD3 conf 110 | DDE Tn7 confirm 21 | DDE Tn7 FP ctr inactive | SIAE inh conf 18
CC(=O)Nc1ccc(NC(=O)CC(c2ccccc2)c2ccccc2)cc1	TCR-CD3 inh 114 | BSA probe FL 23 | TCR-CD3 conf inactive
CN(C)CCN(Cc1ccc(Cl)cc1)c1ccccn1	none
O=C(O)C1CCCC2CN3CCc4c([nH]c5ccccc45)C3C(O)C21 (stereo not drawn)	SIAE primary 19, TCR-CD3 inh 27 | BSA probe FL inactive | TCR-CD3 conf inactive | SIAE inh conf inactive
O=C(CSc1nnc(-c2cccnc2)o1)Nc1cccc(Cl)c1	none
C/C(=N\NC(=O)c1ccncc1)c1cc2ccccc2o1	none
COc1ccc(/C(C)=N/NC(=S)NCCc2ccccc2)c(O)c1	SIAE primary 25, TCR-CD3 inh 22 | BSA probe FL inactive | TCR-CD3 conf inactive | SIAE inh conf 24
CCOc1ccccc1NC(=O)C(OC(=O)c1ccccc1)c1ccccc1 (stereo not drawn)	none
O=C(CSc1nnc(-c2ccco2)c(-c2ccco2)n1)c1ccccc1	TCR-CD3 inh 35, mABHD4 FP 46 | BSA probe FL inactive | TCR-CD3 conf 19 | ABHD4 confirm inactive
C/C(=N\NC(=O)c1ccccc1O)c1cccc(NC(=O)c2ccccc2)c1	none
CC1=CC(C)(C)Nc2ccc(OC(=O)CN3C(=O)c4ccccc4C3=O)cc21	none
c1ccc(C2OC3c4cccc5cccc(c45)C3N2c2ccccc2)cc1 (stereo not drawn)	TCR-CD3 inh 25, mABHD4 FP 48 | BSA probe FL inactive | TCR-CD3 conf inactive | ABHD4 confirm inactive
[O-][n+]1c2ccccc2[n+]([O-])c2cc(O)ccc21	TCR-CD3 inh 21, mABHD4 FP 31, DDE Tn6 FP inh 16 | BSA probe FL inactive | TCR-CD3 conf 22 | ABHD4 confirm 35
CC(=O)Nc1ccc(NC(=O)CSc2nnc(-c3ccco3)o2)cc1	none
Cn1ccc2c(N3CCCCCCC3)cc3c(c21)C1CCC3O1 (stereo not drawn)	SIAE primary 49, TCR-CD3 inh 91, mABHD4 FP 40 (no result: HTRA1 inhibitor) | BSA probe FL inactive | TCR-CD3 conf inactive | ABHD4 confirm inactive | SIAE inh conf inactive
CC(=O)Nc1cc(-c2cccc(NS(C)(=O)=O)c2)cn2c(-c3cccc(C(F)(F)F)c3)cnc12	none (no result: HTRA1 inhibitor)
Oc1cc2c(cc1O)[C@H]1c3ccc(O)c(O)c3OC[C@@]1(O)C2	TCR-CD3 inh 128, mABHD4 FP 33 | BSA probe FL 65 | TCR-CD3 conf 116 | ABHD4 confirm inactive
CN(C)CC(=O)N[C@H]1C[C@@H]2O[C@@H](CO)CC[C@@H]2O[C@@H]1CCc1ccc(C2=CCCCC2)cc1	none (no result: TCR-CD3 inh, HTRA1 inhibitor)
CC(C)CC(=O)c1c(O)cc(O)c2c1OC1=C(C(=O)C(C)(C)C(=O)C1(C)C)C2CC(C)C (stereo not drawn)	none (no result: HTRA1 inhibitor)
O=c1c(O)c(-c2cc(O)c(O)c(O)c2)oc2cc(O)cc(O)c12	SIAE primary 56, TCR-CD3 inh 29, mABHD4 FP 42 | BSA probe FL inactive | TCR-CD3 conf 45 | ABHD4 confirm 48
CC(=O)C1=C(C)N(Cc2ccc(F)cc2)C(=S)NC1c1ccccc1 (stereo not drawn)	none (no result: HTRA1 inhibitor)
COC(=O)c1ccc2c(=O)n(CCCCCC(=O)NC3CCCCC3)c(=O)[nH]c2c1	none (no result: HTRA1 inhibitor)
